Data: ChEMBL document CHEMBL2040727, “Substituted thiazoles VI. Synthesis and antitumor activity of new 2-acetamido- and 2 or 3-propanamido-thiazole analogs” (2012)

Legend:
Assay type in all cases: functional
U-251 = assay: Growth inhibition of human U251 cells at 10 uM after 48 hrs by coulter counter analysis; conditions: U-251, 48 h, read-out: GI
Outline: (§1)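 Single-dose screen in the NCI 60 cell line panel. Cells grown in RPMI 1640 with 10% FBS. Compounds dissolved in DMSO and diluted in phosphate buffered saline, final DMSO under 1%. Duplicate wells seeded from culture at 6 × 10⁴ cells/ml. Incubated 48 h at 37 °C, humidified, 5% CO2. Cells diluted tenfold in saline and Coulter-counted. Percent growth inhibition computed against PBS/DMSO controls.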

CCRF-CEM = assay: Growth inhibition of human CCRF-CEM cells at 10 uM after 48 hrs by coulter counter analysis; conditions: read-out: GI
Outline: (§2)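 Single-dose NCI 60-line panel screen of test compounds. Cells grown in RPMI 1640 with 10% FBS. Compounds dissolved in DMSO, then diluted in phosphate buffer saline (final DMSO below 1%). Wells run in duplicate at 6 × 10⁴ cells/ml. Controls held PBS and DMSO at matching dilutions. Incubation 48 h at 37 °C under humidified 5% CO2. Cells diluted tenfold in saline and counted by Coulter counter. Percent growth inhibition taken from mean-graph of treated-cell growth.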

CAKI-1 = assay: Growth inhibition of human Caki1 cells at 10 uM after 48 hrs by coulter counter analysis; conditions: CAKI-1, 48 h, read-out: GI; outline: as §2
OVCAR-3 = assay: Growth inhibition of human OVCAR3 cells at 10 uM after 48 hrs by coulter counter analysis; conditions: OVCAR-3, 48 h, read-out: GI; outline: as §2
SW-620 = assay: Growth inhibition of human SW620 cells at 10 uM after 48 hrs by coulter counter analysis; conditions: SW-620, 48 h, read-out: GI; outline: as §1
786-0 = assay: Growth inhibition of human 786-0 cells at 10 uM after 48 hrs by coulter counter analysis; conditions: 786-0, 48 h, read-out: GI; outline: as §2
SK-MEL-28 = assay: Growth inhibition of human SK-MEL-28 cells at 10 uM after 48 hrs by coulter counter analysis; conditions: SK-MEL-28, 48 h, read-out: GI; outline: as §2
SF-268 = assay: Growth inhibition of human SF268 cells at 10 uM after 48 hrs by coulter counter analysis; conditions: SF-268, 48 h, read-out: GI; outline: as §2
IGROV-1 = assay: Growth inhibition of human IGROV1 cells at 10 uM after 48 hrs by coulter counter analysis; conditions: IGROV-1, 48 h, read-out: GI; outline: as §2
HOP-92 = assay: Growth inhibition of human HOP92 cells at 10 uM after 48 hrs by coulter counter analysis; conditions: HOP-92, 48 h, read-out: GI; outline: as §2
HT-29 = assay: Growth inhibition of human HT-29 cells at 10 uM after 48 hrs by coulter counter analysis; conditions: HT-29, 48 h, read-out: GI; outline: as §2
RPMI-8226 = assay: Growth inhibition of human RPMI8226 cells at 10 uM after 48 hrs by coulter counter analysis; conditions: RPMI-8226, 48 h, read-out: GI; outline: as §2
MDA-MB-468 = assay: Growth inhibition of human MDA-MB-468 cells at 10 uM after 48 hrs by coulter counter analysis; conditions: MDA-MB-468, 48 h, read-out: GI; outline: as §2
A549 = assay: Growth inhibition of human A549/ATCC cells at 10 uM after 48 hrs by coulter counter analysis; conditions: A549, 48 h, read-out: GI; outline: as §2
K562 = assay: Growth inhibition of human K562 cells at 10 uM after 48 hrs by coulter counter analysis; conditions: K562, 48 h, read-out: GI; outline: as §2
COLO 205 = assay: Growth inhibition of human COLO205 cells at 10 uM after 48 hrs by coulter counter analysis; conditions: COLO 205, 48 h, read-out: GI; outline: as §2
SNB-19 = assay: Growth inhibition of human SNB19 cells at 10 uM after 48 hrs by coulter counter analysis; conditions: SNB-19, 48 h, read-out: GI; outline: as §2
LOX IMVI = assay: Growth inhibition of human LOXIMVI cells at 10 uM after 48 hrs by coulter counter analysis; conditions: read-out: GI; outline: as §2
SF-539 = assay: Growth inhibition of human SF539 cells at 10 uM after 48 hrs by coulter counter analysis; conditions: SF-539, 48 h, read-out: GI; outline: as §2
RXF 393 = assay: Growth inhibition of human RXF393 cells at 10 uM after 48 hrs by coulter counter analysis; conditions: RXF 393, 48 h, read-out: GI; outline: as §2
HCC 2998 = assay: Growth inhibition of human HCC2998 cells at 10 uM after 48 hrs by coulter counter analysis; conditions: HCC 2998, 48 h, read-out: GI; outline: as §2
PC-3 = assay: Growth inhibition of human PC3 cells at 10 uM after 48 hrs by coulter counter analysis; conditions: PC-3, 48 h, read-out: GI; outline: as §2
HL-60(TB) = assay: Growth inhibition of human HL-60(TB) cells at 10 uM after 48 hrs by coulter counter analysis; conditions: HL-60, 48 h, read-out: GI
Outline: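 Cells grown in RPMI 1640 with 10% FBS. Compound was dissolved in DMSO and diluted in PBS (under 1% DMSO final), then added in duplicate wells to culture at 6 × 10⁴ cells/ml. PBS/DMSO vehicle controls were included. Incubated at 37 °C, humidified 5% CO₂, for 48 h. Cells were diluted 10-fold in saline and Coulter-counted. Single-dose NCI-60 screen, read as percent growth inhibition.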

UO-31 = assay: Growth inhibition of human UO31 cells at 10 uM after 48 hrs by coulter counter analysis; conditions: UO-31, 48 h, read-out: GI; outline: as §1
DU-145 = assay: Growth inhibition of human DU145 cells at 10 uM after 48 hrs by coulter counter analysis; conditions: DU-145, 48 h, read-out: GI; outline: as §2
A498 = assay: Growth inhibition of human A498 cells at 10 uM after 48 hrs by coulter counter analysis; conditions: A498, 48 h, read-out: GI; outline: as §2
[1] = Growth inhibition of human Hs 578T cells at 10 uM after 48 hrs by coulter counter analysis; conditions: read-out: GI; outline: as §2
[2] = Growth inhibition of human NCI-ADR-RES cells at 10 uM after 48 hrs by coulter counter analysis; conditions: read-out: GI; outline: as §2
SN12C = assay: Growth inhibition of human SN12C cells at 10 uM after 48 hrs by coulter counter analysis; conditions: read-out: GI; outline: as §2
Malme-3M = assay: Growth inhibition of human MALME-3M cells at 10 uM after 48 hrs by coulter counter analysis; conditions: read-out: GI; outline: as §2
HCT-15 = assay: Growth inhibition of human HCT15 cells at 10 uM after 48 hrs by coulter counter analysis; conditions: HCT-15, 48 h, read-out: GI; outline: as §2
NCI-H460 = assay: Growth inhibition of human NCI-H460 cells at 10 uM after 48 hrs by coulter counter analysis; conditions: NCI-H460, 48 h, read-out: GI; outline: as §2
BT-549 = assay: Growth inhibition of human BT549 cells at 10 uM after 48 hrs by coulter counter analysis; conditions: BT-549, 48 h, read-out: GI; outline: as §2

Structure (SMILES) | inhibition of growth at 10 µM (U-251) [%] | inhibition of growth at 10 µM (CCRF-CEM) [%] | inhibition of growth at 10 µM (CAKI-1) [%] | inhibition of growth at 10 µM (OVCAR-3) [%] | inhibition of growth at 10 µM (SW-620) [%] | inhibition of growth at 10 µM (786-0) [%] | inhibition of growth at 10 µM (SK-MEL-28) [%] | inhibition of growth at 10 µM (SF-268) [%] | inhibition of growth at 10 µM (IGROV-1) [%] | inhibition of growth at 10 µM (HOP-92) [%] | inhibition of growth at 10 µM (HT-29) [%] | inhibition of growth at 10 µM (RPMI-8226) [%] | inhibition of growth at 10 µM (MDA-MB-468) [%] | inhibition of growth at 10 µM (A549) [%] | inhibition of growth at 10 µM (K562) [%] | inhibition of growth at 10 µM (COLO 205) [%] | inhibition of growth at 10 µM (SNB-19) [%] | inhibition of growth at 10 µM (LOX IMVI) [%] | inhibition of growth at 10 µM (SF-539) [%] | inhibition of growth at 10 µM (RXF 393) [%] | further results
Cc1cnc(NC(=O)CN2CCN(C)CC2)s1 | < 10 | 75.5 | < 10 | < 10 | < 10 | < 10 | < 10 | < 10 | < 10 | < 10 | < 10 | < 10 | < 10 | < 10 | < 10 | < 10 | < 10 | < 10 | < 10 | < 10 | inhibition of growth at 10 µM (HCC 2998): < 10%; inhibition of growth at 10 µM (PC-3): < 10%; inhibition of growth at 10 µM (HL-60(TB)): < 10%; inhibition of growth at 10 µM (UO-31): 10.2%; inhibition of growth at 10 µM (DU-145): < 10%; inhibition of growth at 10 µM (A498): < 10%; inhibition of growth at 10 µM [1]: < 10%; inhibition of growth at 10 µM [2]: < 10%; inhibition of growth at 10 µM (SN12C): < 10%; inhibition of growth at 10 µM (Malme-3M): < 10%; inhibition of growth at 10 µM (HCT-15): < 10%; inhibition of growth at 10 µM (NCI-H460): < 10%; inhibition of growth at 10 µM (BT-549): < 10%
Cc1csc(NC(=O)C(C)N2CCN(C)CC2)n1 (centres undefined) | 23.5 | 41.1 | < 10 | < 10 | < 10 | < 10 | < 10 | < 10 | < 10 | < 10 | < 10 | < 10 | 11.1 | < 10 | < 10 | < 10 | < 10 | 46.4 | < 10 | < 10 | inhibition of growth at 10 µM (HCC 2998): < 10%; inhibition of growth at 10 µM (PC-3): < 10%; inhibition of growth at 10 µM (HL-60(TB)): < 10%; inhibition of growth at 10 µM (UO-31): < 10%; inhibition of growth at 10 µM (DU-145): < 10%; inhibition of growth at 10 µM (A498): < 10%; inhibition of growth at 10 µM [1]: < 10%; inhibition of growth at 10 µM [2]: < 10%; inhibition of growth at 10 µM (SN12C): 11.5%; inhibition of growth at 10 µM (Malme-3M): 17.6%; inhibition of growth at 10 µM (HCT-15): 25.5%; inhibition of growth at 10 µM (NCI-H460): < 10%; inhibition of growth at 10 µM (BT-549): 13.3%
O=C(CN1CCN(c2ccccc2)CC1)Nc1nc(-c2ccccc2)cs1 | < 10 | 22.7 | 36.6 | < 10 | < 10 | < 10 | < 10 | < 10 | 26.5 | 25.6 | 23.8 | 25 | 30.4 | 17.6 | 20 | 12.4 | 10.1 | 11.5 | < 10 | < 10 | inhibition of growth at 10 µM (HCC 2998): < 10%; inhibition of growth at 10 µM (PC-3): 26.3%; inhibition of growth at 10 µM (HL-60(TB)): 22%; inhibition of growth at 10 µM (UO-31): 51.4%; inhibition of growth at 10 µM (DU-145): < 10%; inhibition of growth at 10 µM (A498): 44.1%; inhibition of growth at 10 µM [1]: < 10%; inhibition of growth at 10 µM [2]: 23%; inhibition of growth at 10 µM (SN12C): 17.3%; inhibition of growth at 10 µM (Malme-3M): 23.4%; inhibition of growth at 10 µM (HCT-15): 54.6%; inhibition of growth at 10 µM (NCI-H460): 25%; inhibition of growth at 10 µM (BT-549): 11.3%
